Measured values gathered from unrelated publications.
Protocols differ between the studies behind these lines.
MMP2: 72 kDa type IV collagenase (MMP2, Homo sapiens, UniProt P08253)
SETD7: Histone-lysine N-methyltransferase SETD7 (SETD7, Homo sapiens, UniProt Q8WTS6)
F10: Coagulation factor X (F10, Homo sapiens, UniProt P00742)

SMILES	target	assay	conditions	inhibition [%]
O=C(Nc1cccnn1)N1CCN([C@@H]2CCOc3cc(C(F)(F)F)ccc32)CC1	MMP2	cell-free assay	20 µM	20
COc1ccc(S(=O)(=O)N(CC(=O)NO)CC(C)C)cc1	MMP2	enzyme activity, inhibitor	10 nM	24
Cn1cc(-c2cccc(N3CCc4c(sc5c4CC(C)(C)C5)C3=O)c2CO)cc(Nc2ccncn2)c1=O	G protein-coupled receptor kinase 5 (GRK5, Homo sapiens, UniProt P34947)	enzyme activity, inhibitor	1 µM	-5
Nc1c(S(=O)(=O)O)cc(Nc2ccc(Nc3nc(Cl)nc(Nc4cccc(S(=O)(=O)O)c4)n3)c(S(=O)(=O)O)c2)c2c1C(=O)c1ccccc1C2=O	SETD7	cell-free assay	10 µM	93
C#Cc1n[nH]c2c(-c3cn([C@@H](C)c4ccccn4)c(=O)[nH]c3=O)cc(F)cc12	Casein kinase I isoform gamma-1 (CSNK1G1, Homo sapiens, UniProt Q9HCP0)	enzyme activity, inhibitor	0.1 µM	2.6
CCOC(=O)c1ccc(OC(=O)CCCCCNC(=N)N)cc1	MMP2	enzyme activity, inhibitor	10 µM	26
C[C@H](C(=O)N[C@H]1COc2ccccc2[C@@H]1S(C)(=O)=O)c1ccc(F)cc1	F10	enzyme activity, inhibitor	10 µM	-3
CN(C)C(=O)COC(=O)Cc1ccc(OC(=O)c2ccc(NC(=N)N)cc2)cc1	MMP2	enzyme activity, inhibitor	10 µM	83
Cn1cc(-c2cc(F)cc(N3CCn4c(cc5c4CCCC5)C3=O)c2CO)cc(Nc2ccc(N3CCN(C4COC4)CC3)cn2)c1=O	G protein-coupled receptor kinase 6 (GRK6, Homo sapiens, UniProt P43250)	enzyme activity, inhibitor	0.1 µM	4
CC(C)C[C@H](NC(=O)[C@H](Cc1ccccc1)NC(=O)c1cnccn1)B(O)O	F10	enzyme activity, inhibitor	33 µM	48.8
CC(C)=CCCC1(C)C=Cc2c(O)c3c(c(CC=C(C)C)c2O1)OC12C(=CC4CC1C(C)(C)OC2(C/C=C(/C)C(=O)O)C4O)C3=O (centres unmarked)	SETD7	cell-free assay	10 µM	11
N=C(N)c1ccc2cc(OC(=O)c3ccc(N=C(N)N)cc3)ccc2c1	MMP2	enzyme activity, inhibitor	10 µM	0
Cc1ncc(C)n2nc(/C=C/c3nc(N4CCCC4)cc(N4CCOCC4)n3)nc12	MMP2	enzyme activity, inhibitor	10 µM	3
CCN(CC)CCCC[C@H](NC(=O)[C@H](CC(C)C)NC(=O)[C@H](C)NC(=O)[C@H](Cc1ccccc1)NC(=O)c1ccc(C(C)(C)C)cc1)C(=O)N[C@@H](CO)C(=O)OC	Galanin receptor type 2 (GALR2, Homo sapiens, UniProt O43603)	ligand displacement, radioligand	10 µM	-21
